Source: PubChem
WT yeast gro inh = growth inhibition of WT yeast, mitochondrial fusion screen. mitochondrial fusion phenotypic screen, WT strain. inhibition, % at 10 µM. hit rate 2.1% among 190,000; in the data active means inhibition above about 58%; tested in S. cerevisiae
RAM network inh = inhibitors of the yeast RAM network | inhibition, % at 50 µM | hit rate 1.8% among 190,000 | AID 868 | S. cerevisiae dse1pr::URA3 reporter, 5-FOA growth OD615, 2 d; analog-sensitive cbk1-as2 kinase mutant strain;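 active means inhibition above a set limit, 3 SD over mean compound inhibition, cut at about 8.4% in these data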;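 further: inhibition rescues growth on 5-FOA so higher OD means more RAM inhibition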
Biofilm kill mix = mixtures killing C. albicans biofilm. C. albicans biofilm persisters + clotrimazole, fluorescence viability; primary screen in compound mixtures of four per well. inhibition, % at 7.6 µM. hit rate 0.02% among 120,000;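 active means inhibition above 30.3% in the primary screen of four-compound pools, then above 30% when the compound was retested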;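 further: compounds exposed to preformed 24 h biofilms for 48 h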
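Incubation: 24 h biofilm formation, then 48 h compound exposure, 37 °C | Material: C. albicans biofilms | Buffer or medium: RPMI/MOPS medium, pH 7.0 | Measured by: 2-h Alamar Blue fluorescence, 535/590 nm excitation/emission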
p47phox inh = blocks human p47phox regulatory protein of NADPH oxidases. p47phox/p22phox peptide binding, fluorescence polarization, 2 h. inhibition, % at 24.7 µM. hit rate 0.53% among 220,000. AID 1274;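 active means inhibition above about 30%, limit read from the data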
Hck Nef HTS = human Hck-Nef kinase inhibition | Recombinant Hck-YEEI plus Nef, Z-Lyte FRET kinase assay | hit rate 0.68% among 220,000 | inhibition, % at 20 µM | AID 463187 | P08631;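 active means Hck-Nef kinase inhibition above about 50%, limit read from the data; inactive means inhibition below that limit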
Target sequence (P08631 whole entry, looked up): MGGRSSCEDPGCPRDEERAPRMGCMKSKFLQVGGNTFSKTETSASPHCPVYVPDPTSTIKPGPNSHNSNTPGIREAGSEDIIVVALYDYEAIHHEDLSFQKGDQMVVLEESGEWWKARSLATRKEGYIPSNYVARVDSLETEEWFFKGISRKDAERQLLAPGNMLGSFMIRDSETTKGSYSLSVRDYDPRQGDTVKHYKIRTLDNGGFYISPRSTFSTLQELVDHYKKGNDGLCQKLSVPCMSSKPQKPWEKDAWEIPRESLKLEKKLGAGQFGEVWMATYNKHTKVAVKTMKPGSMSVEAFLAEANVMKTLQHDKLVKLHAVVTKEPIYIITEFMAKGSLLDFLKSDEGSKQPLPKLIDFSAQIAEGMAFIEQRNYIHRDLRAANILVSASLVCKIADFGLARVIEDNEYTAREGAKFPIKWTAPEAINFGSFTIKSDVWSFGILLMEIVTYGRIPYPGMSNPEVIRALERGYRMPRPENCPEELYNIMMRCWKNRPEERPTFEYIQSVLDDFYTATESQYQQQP
Arbovirus inh = arbovirus infection inhibition. arbovirus infection cell-based antiviral screen. inhibition, % at 10 µM. hit rate 0.37% among 200,000. AID 1251; in the data active means inhibition above about 30%
Large screens that a line does not name were inactive. The list is not random: actives were taken first. Their share in the collection is about 4.6%.

CC1CCCN(C(=O)c2cccc(S(=O)(=O)Nc3cc(C(F)(F)F)ccc3Cl)c2)C1 (centres undefined)	Arbovirus inh 42
CCCCCn1c(=NC(C)=O)c(C#N)cc2c(=O)n3ccccc3nc21	none (no result: Biofilm kill mix)
COc1ccc(NC(=S)NC(NC(=O)c2ccc(Cl)cc2Cl)C(Cl)(Cl)Cl)c([N+](=O)[O-])c1 (centres undefined)	WT yeast gro inh 68 (no result: Biofilm kill mix)
COc1cc(-c2[nH]nc3c2C(c2ccco2)C(C#N)=C(N)O3)cc(OC)c1OC (centres undefined)	none
Nc1ccccc1Nc1cc(-c2ccccc2)nn1-c1cccc(Cl)c1	WT yeast gro inh 68
CCCOC(=O)C1C2C=CC(C2)C1C(=O)OCC(=O)c1ccccc1 (centres undefined)	none (no result: Biofilm kill mix)
CC(=O)Nc1ccc(NC(=O)CSc2nc3nc(-c4cccs4)cc(C(F)(F)F)c3c(=O)[nH]2)cc1	none (no result: WT yeast gro inh, RAM network inh, Arbovirus inh)
C(=N\N1CCN(Cc2ccccc2)CC1)/c1ccccc1	none (no result: WT yeast gro inh, RAM network inh, Arbovirus inh)
Nn1c(SCC(=O)N2CCCc3ccccc32)nncc1=O	none
CN1/C(=C\C(=O)Nc2ccc(Br)cc2)C(C)(C)c2ccccc21	WT yeast gro inh 87
COC(=O)c1ccccc1NC(=O)C1CCCN(S(=O)(=O)c2ccc(OC)cc2)C1 (centres undefined)	none (no result: Biofilm kill mix)
O=C(O)C(Cc1ccccc1)N1C(=O)/C(=C/c2cccc3ccccc23)SC1=S (centres undefined)	Hck Nef HTS 63 (no result: Biofilm kill mix)
Cc1ccc(C)c(SCC(=O)NC(=O)NCc2ccccc2)c1	RAM network inh 11
CCOC(=O)c1cc2c(=O)n3ccccc3nc2n(Cc2ccco2)c1=NC(=O)c1ccc(OC)cc1	none
CN1/C(=C/C(=O)C2CC2)C(C)(C)c2ccccc21	none
Cc1cc(C(=O)CSc2nc3ccccc3c(=O)n2C)c(C)n1Cc1ccc2c(c1)OCO2	none (no result: Biofilm kill mix)
O=c1c(Cl)c(N2CCN(c3ccccc3)CC2)cnn1C12CC3CC(CC(C3)C1)C2	none
COc1ccc(NS(=O)(=O)c2cccc(NC(=O)CCC(=O)c3cccs3)c2)cc1	none
O=C(O)C1CSC(c2ccccc2Cl)N1C(=O)c1ccc(Cl)cc1 (centres undefined)	p47phox inh 86.6
O=C(NCc1ccccn1)c1cccn1-c1ncc(C(F)(F)F)cc1Cl	none
Cn1ncc(N=Cc2ccccc2O)c1C(=O)N1CCOCC1	p47phox inh active (no result: Biofilm kill mix)
CC(C)Cc1cc(C(=O)Nc2sc3c(c2C#N)CCCC3)no1	RAM network inh 9.9 (no result: Biofilm kill mix)
O=C(NNc1ccc([N+](=O)[O-])cc1)c1ccccc1Cl	none
O=C(NCc1nc2ccccc2[nH]1)C1CCCCC1	p47phox inh 78
COc1ccc(C(=O)Nc2nc3c(s2)CCCC3)cc1S(=O)(=O)N1CCCc2ccccc21	none
Cc1onc(-c2ccccc2Cl)c1C(=O)NC(=S)Nc1ccccc1F	WT yeast gro inh 70, RAM network inh 11
COc1cc(Cl)c(C)cc1NC(C)C(=O)Nc1cc(C(F)(F)F)ccc1N1CCOCC1 (centres undefined)	WT yeast gro inh 65
Cc1ccc(O)c(C(=O)c2cc(C(=O)NCCc3ccccc3)c(=O)n(CCc3ccccc3)c2)c1	RAM network inh 8.9
C/C=C(\C)CN1CCN(c2cc(C)ccc2C)CC1	WT yeast gro inh 59 (no result: Biofilm kill mix)
CN(C[C@H](Cc1ccccc1)N(C[C@H](c1ccccc1)N(CCc1ccccc1)N=O)N=O)N=O	RAM network inh 8.8
COc1cc2c(cc1NC(=O)Nc1ccccc1)oc1ccccc12	WT yeast gro inh 69 (no result: Biofilm kill mix)
Cc1ccc(NC(=O)c2cc(N3C(=O)CCC3=O)ccc2N2CCCCC2)cc1	none
CCOC(=O)c1ccc(NC(=O)Nc2ccc(Cl)cn2)cc1	p47phox inh 36.1
CCOc1ccc(NC(=O)c2ccccc2NS(=O)(=O)c2ccc(F)cc2)c([N+](=O)[O-])c1	RAM network inh 10.1
CCSc1cc(N2CCCC2)nc(-c2ccc(C)cc2)n1	none
O=C(c1cccc(S(=O)(=O)Nc2cccc(C(F)(F)F)c2)c1)N1CCOCC1	none (no result: WT yeast gro inh, RAM network inh, Arbovirus inh)
CCOc1cc(/C=C(\C#N)C(=O)Nc2ccccc2[N+](=O)[O-])ccc1OCc1cccc2ccccc12	Hck Nef HTS 55
O=C(Cc1cn(Cc2cccc(Cl)c2)c2ccccc12)N1CCCCCC1	WT yeast gro inh 68.5
COc1ccc(CSC(=N)N)cc1[N+](=O)[O-]	none (no result: Biofilm kill mix)
CN(C)C(CNc1ccc([N+](=O)[O-])cc1C#N)c1ccccc1 (centres undefined)	none
O=C(C/C=N/OCc1ccc(Cl)cc1)c1cnc(-c2ccccc2)s1	RAM network inh 11 (no result: Biofilm kill mix)
COc1ccc(C(CCO)NC(=O)c2cccs2)cc1OC (centres undefined)	none
CCCCCCn1c(C)nc2c(c1=O)c1nc3ccccc3nc1n2/N=C/c1ccco1	none (no result: Biofilm kill mix)
O=C(O)c1c(NC(=O)c2cccc3ccccc23)sc2c1CCC2	Arbovirus inh 55 (no result: Biofilm kill mix)
Cc1ccc(-c2nc(N)c3c(-c4ccc(C)cc4)nn(C(C)(C)C)c3n2)cc1	none (no result: Biofilm kill mix)
O=[N+]([O-])c1ccc(NCCCNS(=O)(=O)c2ccc(Cl)cc2)c(Cl)c1	WT yeast gro inh 60, RAM network inh 10 (no result: Biofilm kill mix)
CCCP(=O)(CCC)CCP(=O)(c1ccccc1)c1ccccc1	none
CNC(=S)Nc1ccc(Cc2ccncc2)cc1	none (no result: WT yeast gro inh, RAM network inh, Arbovirus inh)
CC(=O)Nc1ccc(NC(=O)CSc2nnc(-c3ccccc3)n2Cc2ccc3c(c2)OCO3)cc1	WT yeast gro inh 65.6, RAM network inh 8.6 (no result: Biofilm kill mix)
O=C1/C(=C/c2cccs2)SC(=S)N1NS(=O)(=O)c1ccccc1	Hck Nef HTS 77.6 (no result: WT yeast gro inh, RAM network inh, Arbovirus inh)
Clc1ccc(COn2c(-c3ccc(Cl)cc3)nc3ccccc32)cc1	RAM network inh 9.1 (no result: Biofilm kill mix)
O=C(Nc1ccccc1Cl)c1ccc(COc2ccc3c(c2)CCC3)cc1	RAM network inh 10.8
O=c1c2ccccc2c(-c2ccc(O)cc2)nn1-c1cccc(C(F)(F)F)c1	WT yeast gro inh 83
Cc1cc(C)nc(N2CCC(C(=O)N3CCN(c4cc(Cl)ccc4C)CC3)CC2)n1	WT yeast gro inh 72 (no result: Biofilm kill mix)
Cc1ccc(CSc2nnc3c(n2)OC2(Nc4ccccc4-3)C(=O)Nc3ccc(F)cc32)cc1 (centres undefined)	WT yeast gro inh 70 (no result: Biofilm kill mix)
COc1ccc(CNC(=O)C(c2ccco2)N(C(=O)CNS(=O)(=O)c2ccccc2)c2ccccc2C)cc1 (centres undefined)	none
Cc1cn(-c2ccccc2)c(C)c1/C=N\Nc1nc(N2CCOCC2)nc(N2CCOCC2)n1	none
CCC(=O)Nc1sc(Cc2ccccc2)c(C)c1C(N)=O	WT yeast gro inh 74.3
Cc1nn(CCOc2ccccc2)c(=O)n1-c1c(F)cccc1F	none (no result: Biofilm kill mix)
Cc1cccc(Cn2c(Cc3ccccc3)nc3ccccc32)c1	WT yeast gro inh 72
C[C@]1(C(=O)NCCCNc2ncc(C(F)(F)F)cc2Cl)C=C[C@@H](Cc2ccccc2)N1C(=O)c1ccccc1	WT yeast gro inh 75.0
O=C(CSc1ccc2c(c1)OCCO2)Nc1ccc(N2CCOCC2)cc1	none
Cc1ccc(-c2csc(C3=C(O)CN(NC(=O)c4ccco4)C3=N)n2)cc1	none (no result: WT yeast gro inh, RAM network inh, Arbovirus inh)
Cn1c(CCCOc2ccc(Cl)cc2Cl)nnc1SCC(=O)Nc1ccc(F)c(Cl)c1	RAM network inh 9.0
COC(=O)Cn1c(=NC(=O)c2nc3ccccc3s2)sc2cc(S(N)(=O)=O)ccc21	RAM network inh 8.6
C/C(=N\NC(=S)NCc1ccccc1)c1ccc(C#N)cc1	none
COc1cccc(-c2nc(-c3ccccc3)nc(N3CCN(C)CC3)c2C#N)c1	WT yeast gro inh 81
COc1c[nH]n(C2CCCCC2)c(=O)c1=O	none (no result: Biofilm kill mix)
Cc1ccc(NC(=O)c2cn(CCC#N)nc2-c2cccs2)c([N+](=O)[O-])c1	none
CNC(=S)N/N=C(\C)c1ccccc1	none (no result: WT yeast gro inh, RAM network inh, Arbovirus inh)
O=c1c2ccccc2nc2n1C(CSCc1ccc(Cl)cc1)CS2 (centres undefined)	none (no result: Biofilm kill mix)
O=C(Nc1cc(S(=O)(=O)N2CCCCC2)ccc1Cl)c1ccccc1NS(=O)(=O)c1ccc(F)cc1	WT yeast gro inh 71.7
CCO[C@H]1OC(C(=O)NC2CC2)=C[C@@H](c2ccccc2)[C@@H]1CCCO	none (no result: WT yeast gro inh, RAM network inh, Arbovirus inh)
Cc1ccnc(N2CCC(C(=O)NCc3ccccc3F)CC2)n1	none
